7 molecules from ChEMBL document CHEMBL1132449, “Pyrroloquinoxaline derivatives as high-affinity and selective 5-HT(3) receptor agonists: synthesis, further structure-activity relationships, and biological studies” (J Med Chem, 1999) can be followed below.

Series [1] concerns the target Serotonin 3 (5-HT3) receptor. Put plainly: Effective concentration against 5-Hydroxytryptamine 3 receptor by measuring [14C]guanidinium uptake on NG108-15 cells. The series is classed as functional, cell-based.
Series [2] deals with T1, 5-hydroxytryptamine receptor 1A (Rattus norvegicus, UniProt P19327).
T1 sequence (P19327 whole entry): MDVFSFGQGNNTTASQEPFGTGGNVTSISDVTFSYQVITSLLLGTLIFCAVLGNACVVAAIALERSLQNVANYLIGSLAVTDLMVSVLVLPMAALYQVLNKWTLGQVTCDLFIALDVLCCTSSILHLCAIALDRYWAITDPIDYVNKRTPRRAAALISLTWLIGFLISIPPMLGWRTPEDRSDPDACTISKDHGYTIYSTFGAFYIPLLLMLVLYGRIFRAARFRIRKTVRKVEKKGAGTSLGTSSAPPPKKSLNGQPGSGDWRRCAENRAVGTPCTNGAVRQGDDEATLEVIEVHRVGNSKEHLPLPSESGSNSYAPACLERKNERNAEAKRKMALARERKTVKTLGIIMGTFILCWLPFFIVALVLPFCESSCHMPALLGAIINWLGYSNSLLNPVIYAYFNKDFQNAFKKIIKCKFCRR
Briefly: The compound was tested for the binding affinity against 5-hydroxytryptamine 1A receptor using [3H]8-OH-DPAT as radioligand.

Series [3] deals with T2, 5-hydroxytryptamine receptor 1B (Rattus norvegicus, UniProt P28564). Briefly: The compound was tested for the binding affinity against 5-hydroxytryptamine 1B receptor using [3H]5-HT as radioligand.
Series [4] addresses T3, 5-hydroxytryptamine receptor 2C (Rattus norvegicus, UniProt P08909).
T3 sequence (P08909 whole entry): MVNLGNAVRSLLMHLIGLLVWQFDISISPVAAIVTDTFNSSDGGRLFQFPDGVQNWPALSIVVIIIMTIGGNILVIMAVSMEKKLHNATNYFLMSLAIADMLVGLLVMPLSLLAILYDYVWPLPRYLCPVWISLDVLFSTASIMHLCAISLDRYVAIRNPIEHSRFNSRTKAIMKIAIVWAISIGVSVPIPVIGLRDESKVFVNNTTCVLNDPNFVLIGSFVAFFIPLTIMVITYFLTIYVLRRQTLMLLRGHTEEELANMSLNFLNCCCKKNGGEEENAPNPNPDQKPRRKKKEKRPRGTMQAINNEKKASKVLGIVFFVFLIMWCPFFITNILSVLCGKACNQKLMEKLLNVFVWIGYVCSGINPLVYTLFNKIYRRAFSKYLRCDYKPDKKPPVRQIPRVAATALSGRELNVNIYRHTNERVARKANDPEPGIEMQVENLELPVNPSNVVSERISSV
Briefly: The compound was tested for the binding affinity against 5-hydroxytryptamine 2C receptor using [3H]Mesulergine as radioligand.

The target in series [5] is T4, 5-hydroxytryptamine receptor 2A (Rattus norvegicus, UniProt P14842). Briefly: The compound was tested for the binding affinity against 5-hydroxytryptamine 2A receptor using [3H]ketanserin as radioligand.
Series [6] relates to NG108-15. Put plainly: The compound was tested for efficacy against 5-Hydroxytryptamine 3 receptor by measuring [14C]guanidinium uptake on NG108-15 cells.; PA=Partial agonist. The series is classed as functional, cell-based. The conditions noted are these: filed as partial agonist. Summed up: (§1)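 NG108-15 cells, grown 2 days, were washed in HEPES saline pH 7.4. They were exposed 10 min at 37 °C to buffer (135 mM NaCl, 10 mM guanidinium) with […] [14C]guanidinium, 1 mM 5-HT, […] and/or 8 drug concentrations. Cells were washed in ice-cold choline buffer, dissolved in NaOH and counted by scintillation. Assays run in triplicate.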

Series [7] concerns the target T5, 5-hydroxytryptamine receptor 4 (Cavia porcellus, UniProt O70528). Put plainly: The compound was tested for the binding affinity against 5-hydroxytryptamine 4 receptor using [3H]GR-113808 as radioligand.
Series [8] concerns the target T6, Serotonin 3 (5-HT3) receptor (Rattus norvegicus, UniProt P35563+Q9JJ16).
T6 sequence (P35563 whole entry): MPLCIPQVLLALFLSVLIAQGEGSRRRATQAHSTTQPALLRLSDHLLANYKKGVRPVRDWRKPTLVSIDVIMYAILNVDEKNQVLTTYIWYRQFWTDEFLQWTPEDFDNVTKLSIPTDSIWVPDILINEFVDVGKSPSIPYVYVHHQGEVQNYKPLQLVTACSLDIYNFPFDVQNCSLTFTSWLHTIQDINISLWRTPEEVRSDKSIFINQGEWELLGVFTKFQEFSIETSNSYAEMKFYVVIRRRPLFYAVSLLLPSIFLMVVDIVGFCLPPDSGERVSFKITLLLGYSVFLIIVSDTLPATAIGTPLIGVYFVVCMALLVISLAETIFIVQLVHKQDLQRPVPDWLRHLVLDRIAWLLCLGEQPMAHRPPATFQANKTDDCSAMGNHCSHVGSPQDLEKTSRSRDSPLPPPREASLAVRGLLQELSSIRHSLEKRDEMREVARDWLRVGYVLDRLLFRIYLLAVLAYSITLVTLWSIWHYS
T6 sequence (Q9JJ16 whole entry): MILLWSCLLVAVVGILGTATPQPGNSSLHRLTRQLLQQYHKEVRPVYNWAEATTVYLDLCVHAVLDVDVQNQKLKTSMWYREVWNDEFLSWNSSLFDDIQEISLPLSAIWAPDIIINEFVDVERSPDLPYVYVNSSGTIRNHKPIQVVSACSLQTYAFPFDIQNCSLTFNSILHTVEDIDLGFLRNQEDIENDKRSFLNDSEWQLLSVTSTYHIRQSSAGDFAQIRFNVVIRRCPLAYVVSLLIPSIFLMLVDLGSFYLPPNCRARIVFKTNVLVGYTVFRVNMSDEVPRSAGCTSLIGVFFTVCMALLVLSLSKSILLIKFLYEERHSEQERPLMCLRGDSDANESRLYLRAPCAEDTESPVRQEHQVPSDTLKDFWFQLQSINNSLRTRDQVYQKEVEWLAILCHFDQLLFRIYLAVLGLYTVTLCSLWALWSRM
Briefly: Binding affinity against 5-hydroxytryptamine 3 (5-HT3) receptor from rat cortical homogenate using [3H]zacopride as radioligand. Summed up: (§2)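 Male rat cortices, stored at -80 °C, were homogenized in ice-cold 25 mM Tris HCl pH 7.4 and spun at 50000g. Membranes were preincubated 10 min at 37 °C, washed, and resuspended with 10 µM pargyline (10 mg tissue/sample). They were incubated with 0.4 nM (final) [3H]zacopride for 30 min at 25 °C, filtered through PEI-treated GF/B and counted. IC50 came from dose-inhibition curves, mean ± SEM of three determinations.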

Series [9] deals with T6, Serotonin 3 (5-HT3) receptor. Put plainly: The compound was tested for the binding affinity against 5-hydroxytryptamine 3 receptor using [3H]zacopride as radioligand. The series is classed as protein-complex assay.
Series [10] concerns the target T5, 5-hydroxytryptamine receptor 4. Briefly: The compound was tested for the binding affinity against 5-hydroxytryptamine 4 receptor using [3H]GR-113808 as radioligand. The gist of the method:
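Male guinea pig striatal membranes, washed and preincubated at 37 °C, were incubated with 0.1 nM (final) [3H]GR113808 for 30 min at 37 °C.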

In series [11] the target is T2, 5-hydroxytryptamine receptor 1B. Briefly: The compound was tested for the binding affinity against 5-hydroxytryptamine 1B receptor using [3H]5-HT as radioligand.
Series [12] concerns the target T4, 5-hydroxytryptamine receptor 2A. Put plainly: The compound was tested for the binding affinity against 5-hydroxytryptamine 2A receptor using [3H]ketanserin as radioligand.
In series [13] the target is T6, Serotonin 3 (5-HT3) receptor. Briefly: The compound was tested for the binding affinity against 5-hydroxytryptamine 3 receptor using [3H]zacopride as radioligand. The series is classed as protein-complex assay.
Series [14] is described as follows: The compound was tested for brain to plasma partition in rat. The series is classed as ADME, organism-based. The following applies: brain and plasma, read-out: AUC ratio. Summed up: (§3)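 Male CD-COBS rats (175-200 g) received hydrochloride salts in saline i.v. at 5 mg/kg and were killed 60, 120 and 180 min after dosing. Plasma and brain levels were measured by HPLC-UV (254 nm) after liquid-liquid or solid-phase extraction with an internal standard. The ratio is brain-to-plasma AUC_t, 2-3 rats per point.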

In series [15] the test system is NG108-15. Briefly: The compound was tested for efficacy against 5-Hydroxytryptamine 3 receptor by measuring [14C]guanidinium uptake on NG108-15 cells; PA=Partial agonist. The series is classed as functional, cell-based. The following applies: filed as partial agonist. The gist of the method: as §1
Series [16] concerns the target T3, 5-hydroxytryptamine receptor 2C. Put plainly: The compound was tested for the binding affinity against 5-hydroxytryptamine 2C receptor using [3H]mesulergine as radioligand.
The target in series [17] is T6, Serotonin 3 (5-HT3) receptor. Put plainly: The compound was tested for binding affinity against 5-hydroxytryptamine 3 receptor from NG108-15 cells (using [3H]zacopride as radioligand). The series is classed as cell-based. Summed up: (§4)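 NG108-15 cells were grown in DMEM with 10% inactivated FCS plus HAT at 37 °C, 10% CO2, harvested by shaking and pelleted. About 420 000 cells/sample in 50 mM Tris HCl pH 7.5 with 25 mM NaCl were incubated with 0.4 nM (final) [3H]zacopride for 60 min at 25 °C, then filtered and counted. IC50 is mean ± SEM of three determinations.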

For series [18] the target is unchanged. Put plainly: The compound was tested for binding affinity against 5-hydroxytryptamine 3 receptor from NG108-15 cells using [3H]zacopride as radioligand. The series is classed as cell-based. The gist of the method: as §4
In series [19] the test system is NG108-15. Briefly: The compound was tested for efficacy against 5-Hydroxytryptamine 3 receptor by measuring [14C]guanidinium uptake on NG108-15 cells.; A = Agonist. The series is classed as functional, cell-based. The following applies: filed as agonist. Summed up: as §1
A short description of series [20]: The compound was tested for brain to plasma partition in rat. The following applies: brain and plasma, read-out: AUC ratio. The series is classed as ADME, organism-based. Summed up:
as §3

Series [21] has as its target T6, Serotonin 3 (5-HT3) receptor. Put plainly: The compound was tested for binding affinity against 5-hydroxytryptamine 3 receptor from rat cortical homogenate using [3H]zacopride as radioligand; not active. The gist of the method:
as §2

Series [22] deals with NG108-15. Briefly: The compound was tested for efficacy against 5-Hydroxytryptamine 3 receptor by measuring [14C]guanidinium uptake on NG108-15 cells; A= agonist. The following applies: filed as agonist. The series is classed as functional, cell-based. The gist of the method:
as §1

T4 sequence (P14842 whole entry): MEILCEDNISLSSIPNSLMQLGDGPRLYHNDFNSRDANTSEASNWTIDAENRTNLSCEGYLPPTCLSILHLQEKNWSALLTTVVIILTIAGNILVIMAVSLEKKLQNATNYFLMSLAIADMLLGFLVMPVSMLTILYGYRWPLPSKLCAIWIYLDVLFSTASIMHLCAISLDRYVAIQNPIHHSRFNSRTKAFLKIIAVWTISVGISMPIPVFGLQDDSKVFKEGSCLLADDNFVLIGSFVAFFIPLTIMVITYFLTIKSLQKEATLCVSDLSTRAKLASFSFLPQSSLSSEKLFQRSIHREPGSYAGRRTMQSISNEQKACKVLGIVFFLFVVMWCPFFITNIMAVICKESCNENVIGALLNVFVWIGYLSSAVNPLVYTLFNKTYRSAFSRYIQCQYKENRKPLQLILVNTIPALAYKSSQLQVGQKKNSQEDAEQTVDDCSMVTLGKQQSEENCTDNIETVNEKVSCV
T2 sequence (P28564 whole entry): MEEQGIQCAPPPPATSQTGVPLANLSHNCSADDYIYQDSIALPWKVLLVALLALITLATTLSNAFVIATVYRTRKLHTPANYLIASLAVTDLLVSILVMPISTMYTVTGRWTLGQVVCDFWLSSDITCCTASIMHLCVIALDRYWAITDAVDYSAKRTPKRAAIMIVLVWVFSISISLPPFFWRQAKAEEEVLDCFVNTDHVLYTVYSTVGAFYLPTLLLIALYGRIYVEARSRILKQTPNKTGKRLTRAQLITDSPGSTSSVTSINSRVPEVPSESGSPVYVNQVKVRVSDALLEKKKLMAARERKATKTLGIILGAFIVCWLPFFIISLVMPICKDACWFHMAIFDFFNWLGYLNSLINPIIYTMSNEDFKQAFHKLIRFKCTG
T5 sequence (O70528 whole entry): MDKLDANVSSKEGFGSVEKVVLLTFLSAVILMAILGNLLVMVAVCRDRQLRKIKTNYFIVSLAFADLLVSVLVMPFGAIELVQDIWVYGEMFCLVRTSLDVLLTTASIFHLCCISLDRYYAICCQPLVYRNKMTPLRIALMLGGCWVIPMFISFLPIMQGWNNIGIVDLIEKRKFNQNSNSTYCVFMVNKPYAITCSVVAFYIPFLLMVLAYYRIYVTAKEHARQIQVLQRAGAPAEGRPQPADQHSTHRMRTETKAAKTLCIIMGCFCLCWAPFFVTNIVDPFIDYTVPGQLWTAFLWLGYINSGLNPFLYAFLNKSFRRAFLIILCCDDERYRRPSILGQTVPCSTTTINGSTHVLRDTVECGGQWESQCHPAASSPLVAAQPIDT

Turning to `Cc1cccc2nc(N3CCNCC3)c3cccn3c12`, the midpoint of the response in [1], the EC50, lay at 9.5 nM. Also, the inhibitory constant (Ki) in series [2] is more than 10000 nM; in series [3] it was 251 nM; in series [4], 1000 nM; in series [5], 1000 nM; in [7] it was more than 10 µM; in series [9], 1 nM. Further, the Efficacy result with NG108-15 [6] was “Partial agonist”. In addition, the IC50 in [8] came out at 1.13 nM.
`c1ccc(CN2CCN(c3nc4ncccc4n4cccc34)CC2)cc1` showed a 50% effective concentration (EC50) in series [1] of 4.2 nM. Besides, the Ki in series [2] was more than 10000 nM; in series [10], more than 10 µM; in series [11] it was more than 10000 nM; in series [12] it was 794 nM; in [13], 2 nM; in [16], more than 10000 nM. Further, the Kp in series [14] turned out to be 2.1. For the same molecule, in the series with NG108-15 [15], the Efficacy result was “Partial agonist”. Besides, in [8], the IC50 was found to be 2.2 nM.
In [1], `CN1CCN(c2nc3ncccc3n3cccc23)CC1` came in with an EC50 of 1.7 nM. Further, the IC50 in series [17] was 9.3 nM. The Ki in series [2] was 25.1 nM; in series [10], more than 10 µM; in [11], 25.1 nM; in [12], more than 10000 nM; in [13] it was 2.51 nM; in series [16], 794 nM. Further, the Kp in series [14] stood at 4.9. Also, the Efficacy entry in the series on NG108-15 [15] was “Partial agonist”.
As for `Cc1cccc2nc(N3CCN(C)CC3)c3cccn3c12`, the EC50 in series [1] stood at 3.8 nM. In addition, the values for the half-inhibitory concentration (IC50) in series [18] and in series [8] were 0.26 nM and 0.79 nM, respectively. For the same molecule, the inhibition constant (Ki) is 398 nM in series [3]; more than 10000 nM in [4]; 501 nM in [5]; more than 10 µM in [7]; 0.794 nM in series [9]. Besides, the Efficacy result with NG108-15 [19] is “Agonist”. Further, in [20], the Kp was found to be 9.5.
Turning to `OCCN1CCN(c2nc3cccc(F)c3n3cccc23)CC1`, the concentration for a half-maximal effect (EC50) in series [1] was found to be 54 nM. Also, the inhibition constant Ki in [2] is 501 nM; in series [3] it was 1580 nM; in series [4], 2000 nM; in [5], 501 nM; in series [13], 7.94 nM; in series [7], more than 10 µM. Besides, the Kp in [14] is 20.3. Moreover, the Efficacy entry with NG108-15 [15] is “Partial agonist”. Also, the IC50 in series [8] was 8.2 nM.
In the case of `c1ccc(N2CCN(c3nc4ncccc4n4cccc34)CC2)cc1`, the half-inhibitory concentration (IC50) entry in series [21] is “Not Active”.
Take `Cc1ccc2c(c1)nc(N1CCN(C)CC1)c1cccn12`: a half-maximal effect in series [1] (EC50) was put at 14 nM. Moreover, the Efficacy entry with NG108-15 [22] is “Agonist”. In series [8], this molecule displayed a half-maximal inhibitory concentration (IC50) of 18 nM.
